# Data: ChEMBL document CHEMBL4311989, “Anti-hepatitis-C virus activity and QSAR study of certain thiazolidinone and thiazolotriazine derivatives as potential NS5B polymerase inhibitors” (Eur J Med Chem, 2019)
# How the values were obtained:
# Hepatitis C virus = assay: Antiviral activity against HCV genotype 1a infected in human Huh7.5 cells assessed as reduction in viral replication by measuring HCV core antigen level by ELISA; type: functional, organism-based, Hepacivirus hominis; conditions: subtype 1a
# In short: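 HCV GT1a replication in Huh-7.5 human hepatoma cells; HCV core protein quantified by core antigen ELISA per kit instructions. EC50 taken as concentration reducing HCV replication by 50%, with VCH-759 as reference.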
# [1] = molecular target: RNA-directed RNA polymerase (Hepacivirus hominis, UniProt O39930); assay: Inhibition of recombinant HCV genotype 1a NS5B polymerase coincubated with HCV international ribosome entry site template sequence containing nucleotide residues 21-371 of HCV 5'-untranslated Escherichia coli DNA polymerase I region incubated for 3 hrs by scintillation/luminescence counter method; parameters: species or system Hepatitis C virus subtype 1a
# In short: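 Recombinant GT1a NS5B RdRp, […] (GenBank AF356827), used at 0.26 ug/well; VCH-759 as non-nucleoside positive control; IC50 determined.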
# [2] = molecular target: RNA-directed RNA polymerase (Hepacivirus hominis) (UniProt O39930); assay: Potency index, ratio of VCH-759 IC50 to compound IC50 for HCV genotype 1a recombinant NS5B polymerase coincubated with HCV international ribosome entry site template sequence containing nucleotide residues 21-371 of HCV 5'-untranslated Escherichia coli DNA polymerase I region; conditions: Hepatitis C virus subtype 1a
# [3] = Cytotoxicity against human THLE2 cells assessed as reduction in cell viability incubated for 24 hrs by MTT assay; type: cell-based, THLE-2
# In short: (§1)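 Transformed normal human cells (THLE-2 liver epithelial; RPTEC/TERT1 proximal tubular epithelial) exposed to compound; viability read by MTT reduction to formazan. CC50 defined as concentration reducing cell viability by 50%; VCH-759 run as reference.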
# [4] = Cytotoxicity against human RPTEC/TERT1 cells assessed as reduction in cell viability incubated for 24 hrs by MTT assay; type: cell-based; in short: as §1
# [5] = Selectivity index, ratio of CC50 for human THLE2 cells to EC50 for HCV infected in human Huh7.5 cells; type: toxicity, cell-based; conditions: THLE2 cells (CC50) and HCV-infected Huh7.5 cells (EC50)
# In short: (§2)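 SI computed as CC50 on THLE-2 or RPTEC/TERT1 (MTT viability) divided by EC50 from HCV-infected Huh7.5 cells (core antigen ELISA).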
# [6] = Selectivity index, ratio of CC50 for human RPTEC/TERT1 cells to EC50 for HCV infected in human Huh7.5 cells; type: toxicity, cell-based; conditions: read-out: Ratio CC50/EC50; in short: as §2
Structure (SMILES),EC50 (Hepatitis C virus) [µM],IC50 [1] [µM],also measured
O=C(CN1C(=O)S/C(=C\c2ccc(F)cc2)C1=O)Nc1ccc(Cl)cc1,16.9,0.1,Ratio IC50 [2]: 1 to 2
O=C(CN1C(=O)S/C(=C\c2ccccc2)C1=O)Nc1ccccc1,19.6,4.8,–
O=C(CN1C(=O)S/C(=C\c2ccc(Cl)cc2)C1=O)Nc1ccccc1,11.1,0.085,Ratio IC50 [2]: 1 to 2
O=c1/c(=C\c2ccccc2Cl)sc2n1CN(c1ccccc1)CN=2,30.7,0.43,–
COc1ccc(N2CN=c3s/c(=C/c4ccccc4)c(=O)n3C2)cc1,10.8,0.75,–
COc1ccc(N2CN=c3s/c(=C/c4ccc(Cl)cc4Cl)c(=O)n3C2)cc1,13.2,0.22,–
COc1ccc(/C=C2\SC(=O)N(CC(=O)Nc3ccccc3)C2=O)cc1,11.6,0.25,–
COc1ccc(NC(=O)CN2C(=O)S/C(=C\c3ccc(F)cc3)C2=O)cc1,10.8,0.39,–
COc1ccc(NC(=O)CN2C(=O)S/C(=C\c3ccc(Cl)cc3)C2=O)cc1,43.9,0.37,–
COc1ccc(NC(=O)CN2C(=O)S/C(=C\c3ccccc3Cl)C2=O)cc1,11,1.2,–
COc1ccc(N2CN=c3s/c(=C/c4ccc(F)cc4)c(=O)n3C2)cc1,40.1,0.07,Ratio IC50 [2]: 1 to 2
O=c1/c(=C\c2ccc(Cl)cc2)sc2n1CN(c1ccc(Cl)cc1)CN=2,10.8,1.82,–
O=C(CN1C(=O)S/C(=C\c2ccccc2)C1=O)Nc1ccc(Cl)cc1,16.7,0.14,–
O=c1/c(=C\c2ccccc2Cl)sc2n1CN(c1ccc(Cl)cc1)CN=2,13.8,0.09,Ratio IC50 [2]: 1 to 2
O=c1/c(=C\c2ccc(Cl)cc2)sc2n1CN(c1ccccc1)CN=2,10.9,0.12,Ratio IC50 [2]: 1 to 2
N=C1S/C(=C\c2ccccc2)C(=O)N1c1ccccc1,11.1,0.58,–
O=C(CN1C(=O)S/C(=C\c2ccc(Cl)cc2Cl)C1=O)Nc1ccc(Cl)cc1,44,5.12,–
O=c1/c(=C\c2ccc(F)cc2)sc2n1CN(c1ccccc1)CN=2,18.7,2.2,–
COc1ccc(/C=c2/sc3n(c2=O)CN(c2ccc(Cl)cc2)CN=3)cc1,24.3,0.99,–
O=c1/c(=C\c2ccccc2)sc2n1CN(c1ccccc1)CN=2,13.3,0.62,–
O=c1/c(=C\c2ccccc2)sc2n1CN(c1ccc(Cl)cc1)CN=2,19.3,0.49,–
COc1ccc(NC(=O)CN2C(=O)S/C(=C\c3ccc(Cl)cc3Cl)C2=O)cc1,43.9,0.32,–
COc1ccc(/C=C2\SC(=O)N(CC(=O)Nc3ccc(OC)cc3)C2=O)cc1,19.6,0.78,–
COc1ccc(N2CN=c3s/c(=C/c4ccccc4Cl)c(=O)n3C2)cc1,13.5,1.26,–
O=c1/c(=C\c2ccc(Cl)cc2Cl)sc2n1CN(c1ccccc1)CN=2,14.5,1.37,–
COc1ccc(/C=c2/sc3n(c2=O)CN(c2ccccc2)CN=3)cc1,12.6,0.2,–

# Continued, in another order:
EC50 (Hepatitis C virus) [µM],IC50 [1] [µM],Structure (SMILES),also measured
10.8,0.44,O=C(CN1C(=O)S/C(=C\c2ccc(Cl)cc2Cl)C1=O)Nc1ccccc1,–
9.54,0.54,COc1ccc(/C=c2/sc3n(c2=O)CN(c2ccc(OC)cc2)CN=3)cc1,–
3.8,0.035,O=C(CN1C(=O)S/C(=C\c2ccccc2Cl)C1=O)Nc1ccccc1,CC50 at 24 h [3]: 103 µM; CC50 at 24 h [4]: 161 µM; selectivity ratio [5]: 27; selectivity ratio [6]: 42.5; Ratio IC50 [2]: 4
10.6,0.45,COc1ccc(NC(=O)CN2C(=O)S/C(=C\c3ccccc3)C2=O)cc1,–
5.29,0.14,CC1CCC(C(=O)N(c2cc(-c3ccccc3)sc2C(=O)O)C2CCC(O)CC2)CC1 (configuration not stated) [VCH-759],CC50 at 24 h [3]: 61.8 µM; CC50 at 24 h [4]: 81.3 µM; selectivity ratio [5]: 11.7; selectivity ratio [6]: 15.4
10.3,3.53,COc1ccc(N2CN=c3s/c(=C/c4ccc(Cl)cc4)c(=O)n3C2)cc1,–
6.58,0.2,O=c1/c(=C\c2ccc(F)cc2)sc2n1CN(c1ccc(Cl)cc1)CN=2,–
6.47,2.99,O=C(CN1C(=O)S/C(=C\c2ccccc2Cl)C1=O)Nc1ccc(Cl)cc1,–
8.4,0.14,O=C(CN1C(=O)S/C(=C\c2ccc(F)cc2)C1=O)Nc1ccccc1,–
9.5,0.54,O=c1/c(=C\c2ccc(Cl)cc2Cl)sc2n1CN(c1ccc(Cl)cc1)CN=2,–
7.8,0.21,O=C(CN1C(=O)S/C(=C\c2ccc(Cl)cc2)C1=O)Nc1ccc(Cl)cc1,–
7.93,0.28,COc1ccc(/C=C2\SC(=O)N(CC(=O)Nc3ccc(Cl)cc3)C2=O)cc1,–
8.98,0.76,O=C(C/N=C1/S/C(=C\c2ccccc2)C(=O)N1c1ccccc1)Nc1ccccc1,–
